Experimental data taken from the M2OR odorant receptor database.

Columns and labels:
Settings in all cases: stereoisomer not certain
[1] = biological target: T1, OR2A7 (Homo sapiens) (UniProt Q96R45)
T1 sequence (whole entry): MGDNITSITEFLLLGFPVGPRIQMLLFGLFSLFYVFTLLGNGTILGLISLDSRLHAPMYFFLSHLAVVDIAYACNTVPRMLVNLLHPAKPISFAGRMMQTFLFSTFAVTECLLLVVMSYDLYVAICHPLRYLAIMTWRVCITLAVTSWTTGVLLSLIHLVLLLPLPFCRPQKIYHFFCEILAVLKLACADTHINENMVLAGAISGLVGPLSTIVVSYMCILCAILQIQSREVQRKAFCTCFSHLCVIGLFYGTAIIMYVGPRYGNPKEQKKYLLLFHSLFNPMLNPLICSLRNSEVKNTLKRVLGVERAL
Method in brief: (§1)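 Transient luciferase assays in mammalian cell lines were common, though methods varied by source. The values come from published papers and their supplementary material, with extra details from the original authors when needed. Responsive refers to a measured signal the original authors judged statistically different from baseline, and non-responsive (inactive) to the remainder.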

[2] = biological target: OR2AE1 (Homo sapiens) (UniProt Q8NHA4)
OR2AE1 (Homo sapiens), sequence (Q8NHA4 whole entry): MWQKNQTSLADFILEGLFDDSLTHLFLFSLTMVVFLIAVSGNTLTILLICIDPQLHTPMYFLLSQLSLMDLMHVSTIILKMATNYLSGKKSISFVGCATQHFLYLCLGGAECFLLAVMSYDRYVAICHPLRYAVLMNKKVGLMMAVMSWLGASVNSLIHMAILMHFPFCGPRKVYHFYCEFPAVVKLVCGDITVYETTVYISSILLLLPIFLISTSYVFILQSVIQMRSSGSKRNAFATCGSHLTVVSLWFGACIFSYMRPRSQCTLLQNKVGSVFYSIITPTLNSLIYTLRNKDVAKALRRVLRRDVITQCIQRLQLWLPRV
Method in brief: as §1

[3] = biological target: OR2AG1 (Homo sapiens) (UniProt Q9H205)
OR2AG1 (Homo sapiens), sequence (Q9H205 whole entry): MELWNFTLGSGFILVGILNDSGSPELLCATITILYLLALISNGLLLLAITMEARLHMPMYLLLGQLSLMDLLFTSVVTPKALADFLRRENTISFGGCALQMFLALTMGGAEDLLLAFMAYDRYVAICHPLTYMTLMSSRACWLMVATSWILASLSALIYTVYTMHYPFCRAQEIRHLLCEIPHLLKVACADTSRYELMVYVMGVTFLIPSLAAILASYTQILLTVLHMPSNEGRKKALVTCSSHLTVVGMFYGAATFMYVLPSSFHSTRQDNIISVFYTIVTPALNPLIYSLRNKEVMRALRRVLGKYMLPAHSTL
Method in brief: as §1

[4] = biological target: OR2AG2 (Homo sapiens) (UniProt A6NM03)
OR2AG2 (Homo sapiens), sequence (A6NM03 whole entry): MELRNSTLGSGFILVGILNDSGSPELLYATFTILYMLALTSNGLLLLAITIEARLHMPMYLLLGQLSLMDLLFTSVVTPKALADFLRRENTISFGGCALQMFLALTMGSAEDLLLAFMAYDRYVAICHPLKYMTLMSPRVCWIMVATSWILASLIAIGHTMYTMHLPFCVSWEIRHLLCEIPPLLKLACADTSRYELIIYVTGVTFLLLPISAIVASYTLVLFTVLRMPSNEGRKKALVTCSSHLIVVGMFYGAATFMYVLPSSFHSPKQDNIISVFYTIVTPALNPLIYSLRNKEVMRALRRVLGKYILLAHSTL
Method in brief: as §1

[5] = biological target: OR2AJ1 (Homo sapiens) (UniProt Q8NGZ0)
OR2AJ1 (Homo sapiens), sequence (Q8NGZ0 whole entry): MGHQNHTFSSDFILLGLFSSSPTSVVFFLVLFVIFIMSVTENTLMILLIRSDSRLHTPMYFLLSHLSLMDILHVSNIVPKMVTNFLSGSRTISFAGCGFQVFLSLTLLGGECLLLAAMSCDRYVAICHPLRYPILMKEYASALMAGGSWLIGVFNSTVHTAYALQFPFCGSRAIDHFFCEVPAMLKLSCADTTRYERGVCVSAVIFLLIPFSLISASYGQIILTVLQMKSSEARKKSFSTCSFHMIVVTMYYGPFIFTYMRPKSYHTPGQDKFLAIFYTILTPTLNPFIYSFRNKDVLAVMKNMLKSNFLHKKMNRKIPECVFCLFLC
Method in brief: as §1

[6] = biological target: OR2AK2 (Homo sapiens) (UniProt Q8NG84)
OR2AK2 (Homo sapiens), sequence (Q8NG84 whole entry): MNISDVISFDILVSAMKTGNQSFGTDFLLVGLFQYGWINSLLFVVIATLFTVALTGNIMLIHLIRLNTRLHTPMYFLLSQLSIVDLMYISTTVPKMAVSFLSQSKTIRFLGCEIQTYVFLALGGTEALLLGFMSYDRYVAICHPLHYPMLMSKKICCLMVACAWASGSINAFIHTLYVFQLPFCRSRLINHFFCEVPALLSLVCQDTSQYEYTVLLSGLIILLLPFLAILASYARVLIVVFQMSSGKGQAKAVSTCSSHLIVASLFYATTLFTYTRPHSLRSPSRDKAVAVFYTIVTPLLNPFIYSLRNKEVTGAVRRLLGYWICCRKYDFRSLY
Method in brief: as §1

[7] = biological target: OR2AP1 (Homo sapiens) (UniProt Q8NGE2)
OR2AP1 (Homo sapiens), sequence (Q8NGE2 whole entry): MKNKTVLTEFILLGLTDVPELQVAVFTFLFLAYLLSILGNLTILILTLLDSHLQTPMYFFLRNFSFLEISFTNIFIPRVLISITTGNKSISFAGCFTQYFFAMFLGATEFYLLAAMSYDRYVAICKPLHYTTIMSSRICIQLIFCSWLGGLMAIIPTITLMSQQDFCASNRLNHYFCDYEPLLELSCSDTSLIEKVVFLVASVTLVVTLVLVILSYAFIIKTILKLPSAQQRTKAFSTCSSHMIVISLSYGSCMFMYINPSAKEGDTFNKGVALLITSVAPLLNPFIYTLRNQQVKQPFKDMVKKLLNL
Method in brief: as §1

[8] = biological target: OR2AT4 (Homo sapiens) (UniProt A6NND4)
OR2AT4 (Homo sapiens), sequence (A6NND4 whole entry): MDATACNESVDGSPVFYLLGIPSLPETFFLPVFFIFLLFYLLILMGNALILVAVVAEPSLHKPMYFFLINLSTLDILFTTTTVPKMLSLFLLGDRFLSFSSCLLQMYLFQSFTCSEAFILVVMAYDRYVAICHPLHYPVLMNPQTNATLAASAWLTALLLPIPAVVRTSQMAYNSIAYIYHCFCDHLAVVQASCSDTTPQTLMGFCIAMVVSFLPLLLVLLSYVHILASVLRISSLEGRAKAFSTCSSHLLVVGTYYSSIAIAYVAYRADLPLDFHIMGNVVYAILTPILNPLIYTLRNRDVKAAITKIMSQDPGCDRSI
Method in brief: as §1

[9] = test system: OR2A5 I126V A202S A255T
Method in brief: as §1

[10] = test system: OR2A7
OR2A7, sequence (as listed by the source): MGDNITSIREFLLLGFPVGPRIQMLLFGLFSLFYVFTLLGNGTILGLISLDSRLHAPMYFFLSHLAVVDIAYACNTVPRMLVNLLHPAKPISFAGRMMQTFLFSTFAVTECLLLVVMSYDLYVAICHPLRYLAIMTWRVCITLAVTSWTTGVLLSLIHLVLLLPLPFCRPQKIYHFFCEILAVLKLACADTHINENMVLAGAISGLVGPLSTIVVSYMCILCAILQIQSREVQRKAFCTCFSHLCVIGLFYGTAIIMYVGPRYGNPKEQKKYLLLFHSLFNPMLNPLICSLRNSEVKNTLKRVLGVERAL
Method in brief: as §1

Measured: odorant receptor agonist call;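 further: active if original authors judged signal statistically different from baseline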

Cc1cccc(C)c1
inactive: [1]

COc1ccc(C=O)cc1
inactive: [1]

Cc1c([N+](=O)[O-])c(C)c([N+](=O)[O-])c(C(C)(C)C)c1[N+](=O)[O-]
inactive: [1] | [2] | [3] | [4] | [5] | [6] | [7] | [8]

C=CCOC(=O)Cc1ccccc1
inactive: [9] | [1] | [10] | [2] | [3] | [4] | [6] | [7] | [8]
